Experimental data reported in ChEMBL document CHEMBL2380270, “Radiosynthesis and first evaluation in mice of [(18)F]NS14490 for molecular imaging of α7 nicotinic acetylcholine receptors” (Bioorg Med Chem, 2013).

Experiments:
Mus musculus [1] = assay: Biodistribution in CD1 mouse large intestine at 200 to 300 kBq, iv measured at 15 mins by gamma counting analysis; format: ADME, organism-based; conditions: in vivo, 0.25 h
In short: (§1)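 Female CD-1 mice, 200–300 kBq radiotracer given iv, n = 3 per time point. Animals anaesthetised for blood and urine sampling, then killed by cervical dislocation at 5, 15, 30 or 60 min p.i. Organs removed, weighed and gamma-counted; uptake expressed as % injected dose per g wet tissue.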

Pancreas [2] = assay: Biodistribution in CD1 mouse pancreas at 200 to 300 kBq, iv measured at 60 mins by gamma counting analysis; format: ADME, organism-based; conditions: in vivo, 1 h
In short: (§2)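 Female CD-1 mice received 200–300 kBq [18F]radiotracer intravenously. Blood and urine were sampled under anaesthesia, then mice were killed by cervical dislocation at 5, 15, 30 or 60 min p.i. (n = 3; control at 60 min n = 7). Organs were removed and weighed, activity was gamma-counted, and uptake was expressed as % injected dose per g wet tissue.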

Stomach [3] = assay: Biodistribution in CD1 mouse stomach at 200 to 300 kBq, iv measured at 15 mins by gamma counting analysis; format: ADME, organism-based; conditions: in vivo, 0.25 h; in short: as §2
[4] = Biodistribution in CD1 mouse urine at 200 to 300 kBq, iv measured at 5 mins by gamma counting analysis; format: ADME, organism-based; conditions: in vivo
In short: (§3)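 Female CD-1 mice given 200–300 kBq tracer intravenously. Animals anaesthetised for blood and urine sampling, then killed by cervical dislocation at 5, 15, 30 or 60 min (n = 3 per time; n = 7 at 60 min). Organs removed and weighed, activity gamma-counted, expressed as % injected dose per g wet weight. Blocking arm: 10 mg/kg i.p. in 0.9% saline, 10 min before tracer; two-tailed unpaired t test versus control.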

Mus musculus [5] = assay: Biodistribution in CD1 mouse adrenal at 200 to 300 kBq, iv measured at 15 mins by gamma counting analysis; format: ADME, organism-based, Adrenal gland; conditions: in vivo, 0.25 h; in short: as §1
[6] = Biodistribution in CD1 mouse urine at 200 to 300 kBq, iv measured at 60 mins by gamma counting analysis in presence of SSR180711; format: ADME, organism-based; conditions: in vivo, 1 h; in short: as §3
Pancreas [7] = assay: Biodistribution in CD1 mouse pancreas at 200 to 300 kBq, iv measured at 15 mins by gamma counting analysis; format: ADME, organism-based; conditions: in vivo, 0.25 h; in short: as §2
Blood [8] = assay: Biodistribution in CD1 mouse blood at 200 to 300 kBq, iv measured at 15 mins by gamma counting analysis; format: ADME, organism-based; conditions: in vivo, 0.25 h; in short: as §1
Femur [9] = assay: Biodistribution in CD1 mouse femur at 200 to 300 kBq, iv measured at 30 mins by gamma counting analysis; format: ADME, organism-based; conditions: in vivo, 0.5 h; in short: as §1
Lung = assay: Biodistribution in CD1 mouse lung at 200 to 300 kBq, iv measured at 60 mins by gamma counting analysis in presence of SSR180711; format: ADME, organism-based; conditions: in vivo, 1 h
In short: (§4)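 Blocking design in female CD-1 mice, n = 7 per group. The blocker was given at 10 mg kg^-1 i.p. in 0.9% saline 10 min before i.v. 200–300 kBq [18F]radiotracer. Mice were killed at 60 min p.i. and organs weighed and gamma-counted as % ID per g wet weight. Blocked groups were compared with controls by two-tailed independent Student's t test.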

Zone of skin = assay: Biodistribution in CD1 mouse skin at 200 to 300 kBq, iv measured at 60 mins by gamma counting analysis in presence of SSR180711; format: ADME, organism-based; conditions: in vivo, 1 h; in short: as §4
Muscle tissue [10] = assay: Biodistribution in CD1 mouse muscle at 200 to 300 kBq, iv measured at 15 mins by gamma counting analysis; format: ADME, organism-based; conditions: in vivo, 0.25 h; in short: as §2
Mus musculus [11] = assay: Biodistribution in CD1 mouse small intestine at 200 to 300 kBq, iv measured at 15 mins by gamma counting analysis; format: ADME, organism-based; conditions: in vivo, 0.25 h; in short: as §2
Urinary bladder [12] = assay: Biodistribution in CD1 mouse bladder at 200 to 300 kBq, iv measured at 5 mins by gamma counting analysis; format: ADME, organism-based; conditions: in vivo; in short: as §1
Femur [13] = assay: Biodistribution in CD1 mouse femur at 200 to 300 kBq, iv measured at 60 mins by gamma counting analysis; format: ADME, organism-based; conditions: in vivo, 1 h; in short: as §1
Kidney [14] = assay: Biodistribution in CD1 mouse kidney at 200 to 300 kBq, iv measured at 30 mins by gamma counting analysis; format: ADME, organism-based; conditions: in vivo, 0.5 h; in short: as §1
Blood [15] = assay: Biodistribution in CD1 mouse blood at 200 to 300 kBq, iv measured at 30 mins by gamma counting analysis; format: ADME, organism-based; conditions: in vivo, 0.5 h; in short: as §1
Brain [16] = assay: Biodistribution in CD1 mouse brain at 200 to 300 kBq, iv measured at 30 mins by gamma counting analysis; format: ADME, organism-based; conditions: in vivo, 0.5 h; in short: as §1
Urinary bladder [17] = assay: Biodistribution in CD1 mouse bladder at 200 to 300 kBq, iv measured at 60 mins by gamma counting analysis in presence of SSR180711; format: ADME, organism-based; conditions: in vivo, 1 h
In short: (§5)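 Blocking study in female CD-1 mice, n = 7 per blocker, with a matching control group. SSR180711 or NS6740 given at 10 mg kg⁻¹ ip in 0.9% saline 10 min before iv radiotracer (200–300 kBq). Organs taken at 60 min p.i., weighed and gamma-counted; uptake as % ID per g wet weight. Compared with control by two-tailed independent Student's t test.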

Mus musculus [18] = assay: Biodistribution in CD1 mouse thymus at 200 to 300 kBq, iv measured at 30 mins by gamma counting analysis; format: ADME, organism-based; conditions: in vivo, 0.5 h; in short: as §2
Mus musculus [19] = assay: Biodistribution in CD1 mouse thymus at 200 to 300 kBq, iv measured at 15 mins by gamma counting analysis; format: ADME, organism-based; conditions: in vivo, 0.25 h; in short: as §2
Muscle tissue [20] = assay: Biodistribution in CD1 mouse muscle at 200 to 300 kBq, iv measured at 60 mins by gamma counting analysis in presence of SSR180711; format: ADME, organism-based; conditions: in vivo, 1 h; in short: as §4
Mus musculus [21] = assay: Biodistribution in CD1 mouse large intestine at 200 to 300 kBq, iv measured at 60 mins by gamma counting analysis in presence of SSR180711; format: ADME, organism-based; conditions: in vivo, 1 h; in short: as §5
Brain [22] = assay: Biodistribution in CD1 mouse brain at 200 to 300 kBq, iv measured at 60 mins by gamma counting analysis in presence of SSR180711; format: ADME, organism-based; conditions: in vivo, 1 h; in short: as §5
Mus musculus [23] = assay: Biodistribution in CD1 mouse thymus at 200 to 300 kBq, iv measured at 60 mins by gamma counting analysis; format: ADME, organism-based; conditions: in vivo, 1 h; in short: as §3
[24] = Biodistribution in CD1 mouse urine at 200 to 300 kBq, iv measured at 15 mins by gamma counting analysis; format: ADME, organism-based; conditions: in vivo, 0.25 h; in short: as §3
Blood [25] = assay: Biodistribution in CD1 mouse blood at 200 to 300 kBq, iv measured at 60 mins by gamma counting analysis; format: ADME, organism-based; conditions: in vivo, 1 h; in short: as §1
Spleen = assay: Biodistribution in CD1 mouse spleen at 200 to 300 kBq, iv measured at 60 mins by gamma counting analysis; format: ADME, organism-based; conditions: in vivo, 1 h; in short: as §2
Stomach [26] = assay: Biodistribution in CD1 mouse stomach at 200 to 300 kBq, iv measured at 60 mins by gamma counting analysis; format: ADME, organism-based; conditions: in vivo, 1 h; in short: as §2
Muscle tissue [27] = assay: Biodistribution in CD1 mouse muscle at 200 to 300 kBq, iv measured at 5 mins by gamma counting analysis; format: ADME, organism-based; conditions: in vivo; in short: as §2
Kidney [28] = assay: Biodistribution in CD1 mouse kidney at 200 to 300 kBq, iv measured at 5 mins by gamma counting analysis; format: ADME, organism-based; conditions: in vivo; in short: as §1
Brain [29] = assay: Biodistribution in CD1 mouse brain at 200 to 300 kBq, iv measured at 5 mins by gamma counting analysis; format: ADME, organism-based; conditions: in vivo; in short: as §1

With `O=C(Oc1ccc(Br)cc1)N1CCN2CCC1CC2` [SSR180711] the Drug uptake (Mus musculus [1]) was 2.65 % ID/g, the Drug uptake (Pancreas [2]) was 3.12 % ID/g and the Drug uptake (Stomach [3]) was 5.45 % ID/g. For the same molecule, the Drug uptake [4] was 23.9 % ID/g, the Drug uptake (Mus musculus [5]) was 5.65 % ID/g and the Drug uptake [6] was 270 % ID/g. The Drug uptake (Pancreas [7]) was 5.48 % ID/g, the Drug uptake (Blood [8]) was 1.25 % ID/g and the Drug uptake (Femur [9]) was 1.48 % ID/g. The Drug uptake (Lung) was 4.41 % ID/g, the Drug uptake (Zone of skin) was 2.04 % ID/g and the Drug uptake (Muscle tissue [10]) was 1.88 % ID/g. It also gave a Drug uptake (Mus musculus [11]) of 6.72 % ID/g, a Drug uptake (Urinary bladder [12]) of 1.27 % ID/g and a Drug uptake (Femur [13]) of 2.09 % ID/g. It also gave a Drug uptake (Kidney [14]) of 8.5 % ID/g, a Drug uptake (Blood [15]) of 1.01 % ID/g and a Drug uptake (Brain [16]) of 0.18 % ID/g. For the same molecule, the Drug uptake (Urinary bladder [17]) was 1.47 % ID/g, the Drug uptake (Mus musculus [18]) was 2.6 % ID/g and the Drug uptake (Mus musculus [19]) was 2.98 % ID/g. For the same molecule, the Drug uptake (Muscle tissue [20]) was 1.02 % ID/g, the Drug uptake (Mus musculus [21]) was 5.46 % ID/g and the Drug uptake (Brain [22]) was 0.15 % ID/g. The Drug uptake (Mus musculus [23]) was 2.75 % ID/g, the Drug uptake [24] was 122 % ID/g and the Drug uptake (Blood [25]) was 0.78 % ID/g. It also gave a Drug uptake (Spleen) of 7.46 % ID/g, a Drug uptake (Stomach [26]) of 8.13 % ID/g and a Drug uptake (Muscle tissue [27]) of 1.59 % ID/g. The Drug uptake (Kidney [28]) was 10.6 % ID/g and the Drug uptake (Brain [29]) was 0.16 % ID/g.
